Key:
[1] = Selectivity index, ratio of CC50 for human MT4 cells to EC50 for reverse transcriptase F227L/V106A double mutant in human MT4 cells infected HIV1 3B
[2] = Fold resistance, ratio of EC50 for reverse transcriptase K103N mutant in human MT4 cells infected HIV1 3B to EC50 for wild type HIV1 3B harboring reverse transcriptase infected in human MT4 cells; assay type: functional
Summary of the method: (§1)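 MT-4 cells at 6 × 10^5 cells/mL were infected with WT HIV-1 IIIB or RT-mutant strains at 100−300 CCID50, with 5-fold serial compound dilutions in triplicate wells. After 5 days, viability was read by MTT reduction at 540 and 690 nm, using the median OD of three wells. […] Fold resistance is mutant EC50 divided by WT EC50.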

[3] = Fold resistance, ratio of EC50 for reverse transcriptase Y181C mutant in human MT4 cells infected HIV1 3B to EC50 for wild type HIV1 3B harboring reverse transcriptase infected in human MT4 cells; assay type: functional; summary of the method: as §1
[4] = tested on: Human immunodeficiency virus 1; experiment: Antiviral activity against wild type HIV1 3B harboring reverse transcriptase infected in human MT4 cells assessed as protection against virus induced cytotoxicity after 5 days by MTT assay; assay type: functional, cell-based; conditions: Human immunodeficiency virus 1, 3B, MT4, 120 h
[5] = Selectivity index, ratio of CC50 for human MT4 cells to EC50 for HIV1 RES056 reverse transcriptase K103N/Y181C double mutant infected in human MT4 cells
[6] = Selectivity index, ratio of CC50 for human MT4 cells to EC50 for reverse transcriptase Y181C mutant in human MT4 cells infected HIV1 3B
[7] = Fold resistance, ratio of EC50 for reverse transcriptase K103N/Y181C double mutant in human MT4 cells infected HIV1 RES056 to EC50 for wild type HIV1 3B harboring reverse transcriptase infected in human MT4 cells; assay type: functional; summary of the method: as §1
[8] = Selectivity index, ratio of CC50 for human MT4 cells to EC50 for reverse transcriptase L100I mutant in human MT4 cells infected HIV1 3B
[9] = Selectivity index, ratio of CC50 for human MT4 cells to EC50 for wild type HIV1 3B harboring reverse transcriptase infected in human MT4 cells
[10] = Cytotoxicity against human MT4 cells assessed as cell viability after 5 days by MTT assay; assay type: cell-based
[11] = Selectivity index, ratio of CC50 for human MT4 cells to EC50 for reverse transcriptase Y188L mutant in human MT4 cells infected HIV1 3B
[12] = Fold resistance, ratio of EC50 for reverse transcriptase L100I mutant in human MT4 cells infected HIV1 3B to EC50 for wild type HIV1 3B harboring reverse transcriptase infected in human MT4 cells; assay type: functional; summary of the method: as §1
[13] = Fold resistance, ratio of EC50 for reverse transcriptase F227L/V106A double mutant in human MT4 cells infected HIV1 3B to EC50 for wild type HIV1 3B harboring reverse transcriptase infected in human MT4 cells; assay type: functional; summary of the method: as §1
[14] = Fold resistance, ratio of EC50 for reverse transcriptase Y188L mutant in human MT4 cells infected HIV1 3B to EC50 for wild type HIV1 3B harboring reverse transcriptase infected in human MT4 cells; assay type: functional; summary of the method: as §1
[15] = Selectivity index, ratio of CC50 for human MT4 cells to EC50 for reverse transcriptase K103N mutant in human MT4 cells infected HIV1 3B
[16] = Selectivity index, ratio of CC50 for human MT4 cells to EC50 for reverse transcriptase E138K mutant in human MT4 cells infected HIV1 3B
[17] = Inhibition of recombinant wild type HIV1 3B reverse transcriptase infected in human MT4 cells assessed as decrease in biotin-dUTP incorporation after 1 hr; assay type: cell-based; conditions: Human immunodeficiency virus 1, 3B, MT4, 1 h
Summary of the method: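 Recombinant HIV-1 RT assayed with a kit ELISA. Enzyme, reconstituted template and nucleotides (DIG-dUTP, biotin-dUTP, dTTP) were incubated in incubation buffer with or without inhibitor for 1 h at 37 °C. Product was captured on streptavidin plates for 1 h at 37 °C, then anti-DIG-POD was added for 1 h at 37 °C, followed by ABTS. Read at OD405.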

[18] = Fold resistance, ratio of EC50 for reverse transcriptase E138K mutant in human MT4 cells infected HIV1 3B to EC50 for wild type HIV1 3B harboring reverse transcriptase infected in human MT4 cells; assay type: functional; summary of the method: as §1
[19] = tested on: Human immunodeficiency virus type 1 reverse transcriptase (Human immunodeficiency virus 1), Q72547 [K103N]; experiment: Potency index, ratio of EC50 for NVP to EC50 for test compound for reverse transcriptase K103N mutant in human MT4 cells infected HIV1 3B; assay type: cell-based
[20] = tested on: Human immunodeficiency virus type 1 reverse transcriptase (Human immunodeficiency virus 1), Q72547 [K103N]; experiment: Potency index, ratio of EC50 for EFV to EC50 for test compound for reverse transcriptase K103N mutant in human MT4 cells infected HIV1 3B; assay type: cell-based
[21] = tested on: Human immunodeficiency virus 2; experiment: Antiviral activity against HIV2 ROD harboring reverse transcriptase infected in human MT4 cells assessed as protection against virus induced cytotoxicity after 5 days by MTT assay; assay type: functional, cell-based; conditions: Human immunodeficiency virus 2, ISOLATE ROD, MT4, 120 h
Rattus norvegicus [22] = experiment: VRT(0 to infinity) in Sprague-Dawley rat at 2 mg/kg, iv by LC-MS analysis; assay type: ADME, organism-based; conditions: in vivo
Rattus norvegicus [23] = experiment: Apparent clearance during terminal phase in Sprague-Dawley rat at 2 mg/kg, iv by LC-MS analysis; assay type: ADME, organism-based; conditions: in vivo
[24] = MRT(0 to infinity) in Sprague-Dawley rat at 2 mg/kg, iv by LC-MS analysis; assay type: ADME, organism-based; conditions: in vivo
Rattus norvegicus [25] = experiment: AUC(0 to infinity) in Sprague-Dawley rat at 24 mg/kg, po by LC-MS analysis; assay type: ADME, organism-based; design: dose 24 mg/kg, route oral, time infinity; conditions: in vivo
Mus musculus [26] = experiment: Toxicity in Kunming mouse assessed as mortality at 2000 mg/kg, ig administered via gavage measure after 2 weeks; assay type: organism-based; conditions: in vivo, po, 336 h
[27] = Apparent half life in Sprague-Dawley rat at 2 mg/kg, iv by LC-MS analysis; assay type: ADME, organism-based; conditions: in vivo, read-out: t1/2(app) (converted)
[28] = Tmax in Sprague-Dawley rat at 24 mg/kg, po by LC-MS analysis; assay type: ADME, organism-based; conditions: in vivo
Mus musculus [29] = experiment: Toxicity in Kunming mouse assessed as increase in body weight at 2000 mg/kg, ig administered via gavage measure after 2 weeks; assay type: organism-based; conditions: in vivo, po, 336 h
[30] = AUC(0 to infinity) in Sprague-Dawley rat at 2 mg/kg, iv by LC-MS analysis; assay type: ADME, organism-based; design: dose 2 mg/kg, time infinity, route intravenous; conditions: in vivo
[31] = MRT(0 to t) in Sprague-Dawley rat at 24 mg/kg, po by LC-MS analysis; assay type: ADME, organism-based; conditions: in vivo
[32] = Cmax in Sprague-Dawley rat at 24 mg/kg, po by LC-MS analysis; assay type: ADME, organism-based; design: dose 24 mg/kg, route oral; conditions: in vivo
[33] = AUC(0 to t) in Sprague-Dawley rat at 24 mg/kg, po by LC-MS analysis; assay type: ADME, organism-based; conditions: in vivo
Rattus norvegicus [34] = experiment: VRT(0 to t) in Sprague-Dawley rat at 2 mg/kg, iv by LC-MS analysis; assay type: ADME, organism-based; conditions: in vivo
[35] = Apparent half life in Sprague-Dawley rat at 24 mg/kg, po by LC-MS analysis; assay type: ADME, organism-based; conditions: in vivo, read-out: t1/2(app) (converted)
Rattus norvegicus [36] = experiment: VRT(0 to t) in Sprague-Dawley rat at 24 mg/kg, po by LC-MS analysis; assay type: ADME, organism-based; conditions: in vivo
[37] = Cmax in Sprague-Dawley rat at 2 mg/kg, iv by LC-MS analysis; assay type: ADME, organism-based; design: dose 2 mg/kg, route intravenous; conditions: in vivo
[38] = MRT(0 to infinity) in Sprague-Dawley rat at 24 mg/kg, po by LC-MS analysis; assay type: ADME, organism-based; conditions: in vivo
[39] = MRT(0 to t) in Sprague-Dawley rat at 2 mg/kg, iv by LC-MS analysis; assay type: ADME, organism-based; conditions: in vivo
[40] = AUC(0 to t) in Sprague-Dawley rat at 2 mg/kg, iv by LC-MS analysis; assay type: ADME, organism-based; conditions: in vivo
Rattus norvegicus [41] = experiment: VRT(0 to infinity) in Sprague-Dawley rat at 24 mg/kg, po by LC-MS analysis; assay type: ADME, organism-based; conditions: in vivo

Compound	Ratio EC50 [2]	Ratio EC50 [3]	EC50 [4] [nM]	Ratio EC50 [7]	CC50 at 120 h [10] [nM]	Ratio EC50 [12]	Ratio EC50 [13]	Ratio EC50 [14]	IC50 [17] [nM]	Ratio EC50 [18]	selectivity ratio ([1]; MT4 cells)	selectivity ratio ([5]; MT4 cells)	selectivity ratio ([6]; MT4 cells)	selectivity ratio ([8]; MT4 cells)	selectivity ratio ([9]; MT4 cells)	selectivity ratio ([11]; MT4 cells)	EC50 [21] [nM]	selectivity ratio ([15]; MT4 cells)	selectivity ratio ([16]; MT4 cells)	other results
Cc1cc(C#N)cc(C)c1Oc1nc(Nc2ccc(C#N)cc2)nc(N)c1Br [ETRAVIRINE]	0.6 - 7.2	0.6 - 7.2	4.07	4.2	> 4590	1.3	0.6 - 7.2	0.6 - 7.2	1000	0.6 - 7.2	–	–	–	–	–	–	–	–	–	selectivity ratio [1]: 156; selectivity ratio [5]: > 270; selectivity ratio [6]: > 291; selectivity ratio [8]: > 853; selectivity ratio [9]: > 1130; selectivity ratio [11]: > 224; selectivity ratio [15]: > 1950; selectivity ratio [16]: > 318
Cc1cc(C#N)cc(C)c1Oc1nc(NC2CCN(Cc3ccc(S(C)(=O)=O)cc3)CC2)nc2sccc12	–	–	3.56	–	1190	–	–	–	–	–	137	28	200	152	335	124	> 1190	725	164	Ratio EC50 [19]: 3370; Ratio EC50 [20]: 50
Cc1cc(/C=C/C#N)cc(C)c1Oc1nc(NC2CCN(Cc3ccc(S(N)(=O)=O)cc3)CC2)nc2ccsc12	–	–	1.22	–	–	–	–	–	160	–	–	–	–	–	–	–	–	–	–	VRT (Rattus norvegicus [22]): 3.72 hr2; CLz/F (Rattus norvegicus [23]): 0.242 mL/min/kg; MRT inf [24]: 1.69 h; AUC (Rattus norvegicus [25]): 2692.2 ng·h/mL; Activity (Mus musculus [26]): Non-Toxic; half-life [27]: 1.34 h; Tmax [28]: 1.7 h; Activity (Mus musculus [29]): Non-Toxic; AUC(0-inf) [30]: 1390 ng·h/mL; MRT last [31]: 3.71 h; Cmax [32]: 553 ng/mL; AUC(0-t) [33]: 2320 ng·h/mL; VRT(t) (Rattus norvegicus [34]): 2.78 hr2; half-life [35]: 3.93 h; VRT(t) (Rattus norvegicus [36]): 8.11 hr2; Cmax [37]: 2220 ng/mL; MRT inf [38]: 5.54 h; MRT last [39]: 1.57 h; AUC(0-t) [40]: 1370 ng·h/mL; VRT (Rattus norvegicus [41]): 35.67 hr2
Cc1cc(C#N)cc(C)c1Oc1nc(NC2CCN(Cc3ccc(S(N)(=O)=O)cc3)CC2F)nc2ccsc12 (stereo unspecified)	1.4 - 6.5	1.4 - 6.5	5.69	1.4 - 6.5	5150	1.4 - 6.5	1.4 - 6.5	1.4 - 6.5	–	1.4 - 6.5	590	138	171	576	906	370	> 5150	653	296	–

— ChEMBL document CHEMBL4049458, “Structure-Based Optimization of Thiophene[3,2-d]pyrimidine Derivatives as Potent HIV-1 Non-nucleoside Reverse Transcriptase Inhibitors with Improved Potency against Resistance-Associated Variants” (J Med Chem, 2017)
